# Measured values from ChEMBL document CHEMBL2331516, “Synthesis and structure-activity relationships of 5,6,7-substituted pyrazolopyrimidines: discovery of a novel TSPO PET ligand for cancer imaging” (J Med Chem, 2013).
# Legend:
# [1] = system: Liver; experiment: Biodistribution in Wistar rat liver at 1.0 to 1.5 mCi after 60 mins by NaI well counting analysis; type: ADME, organism-based; conditions: in vivo, 1 h
# Outline: (§1)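 Radiotracer given to rats; 14 tissues plus urine taken 60 min after a 1.0–1.5 mCi injection. Each sample weighed and its radioactivity counted in a NaI well counter. %ID/g derived from weight and radioactivity.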
# [2] = system: Lung; experiment: Drug uptake in Wistar rat lung at 1.0 to 1.5 mCi after 90 mins by NaI well counting analysis in presence of 2-(5,7-diethyl-2-(4-(2-fluoroethoxy)phenyl)pyrazolo[1,5-a]-pyrimidin-3-yl)-N,N-diethylacetamide; type: ADME, tissue-based; conditions: in vivo, 1.5 h
# Outline: (§2)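 Rats received 1.0–1.5 mCi radiotracer. Unlabelled analog (10 mg/kg) was injected 30 min after tracer as a displacement challenge. Tissues taken and counted in a NaI well counter. %ID/g derived from sample weight and radioactivity.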
# [3] = system: Kidney; experiment: Drug uptake in Wistar rat kidney at 1.0 to 1.5 mCi after 90 mins by NaI well counting analysis in presence of 2-(5,7-diethyl-2-(4-(2-fluoroethoxy)phenyl)pyrazolo[1,5-a]-pyrimidin-3-yl)-N,N-diethylacetamide; type: ADME, tissue-based; conditions: in vivo, 1.5 h; outline: as §2
# [4] = Drug uptake in iv dosed C6 cells bearing Wistar rat olfactory epithelium after 90 mins by PET imaging analysis; type: ADME, organism-based; conditions: in vivo, 1.5 h
# Outline: (§3)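 Male Wistar rats stereotactically inoculated in the right hemisphere with 1.0×10^5 C6 glioma cells two weeks before imaging, with venous and arterial catheters placed. Tumors confirmed by 4.7-T MRI. PET/CT followed within 24 h, with tracer given via jugular catheter during the scan.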
# [5] = Ratio of total distribution volume in C6 cells bearing Wistar rat tumor to total distribution volume in C6 cells bearing Wistar rat brain; type: ADME, cell-based
# [6] = system: Spleen; experiment: Biodistribution in Wistar rat spleen at 1.0 to 1.5 mCi after 60 mins by NaI well counting analysis; type: ADME, organism-based; conditions: in vivo, 1 h; outline: as §1
# [7] = Drug uptake in iv dosed C6 cells bearing Wistar rat tumor after 90 mins by PET imaging analysis; type: ADME, organism-based, Neoplasm; conditions: in vivo, 1.5 h; outline: as §3
# [8] = Drug uptake in iv dosed C6 cells bearing Wistar rat tongue after 90 mins by PET imaging analysis; type: ADME, organism-based; conditions: in vivo, 1.5 h; outline: as §3
# [9] = species on record: Rattus norvegicus; experiment: Biodistribution in Wistar rat whole blood at 1.0 to 1.5 mCi after 60 mins by NaI well counting analysis; type: ADME, organism-based; conditions: in vivo, 1 h; outline: as §1
# [10] = system: Heart; experiment: Biodistribution in Wistar rat heart at 1.0 to 1.5 mCi after 60 mins by NaI well counting analysis; type: ADME, organism-based; conditions: in vivo, 1 h; outline: as §1
# [11] = species on record: Rattus norvegicus; experiment: Biodistribution in Wistar rat stomach at 1.0 to 1.5 mCi after 60 mins by NaI well counting analysis; type: ADME, organism-based; conditions: in vivo, 1 h; outline: as §1
# [12] = system: Liver; experiment: Drug uptake in Wistar rat liver at 1.0 to 1.5 mCi after 90 mins by NaI well counting analysis in presence of 2-(5,7-diethyl-2-(4-(2-fluoroethoxy)phenyl)pyrazolo[1,5-a]-pyrimidin-3-yl)-N,N-diethylacetamide; type: ADME, tissue-based; conditions: in vivo, 1.5 h; outline: as §2
# [13] = system: Muscle tissue; experiment: Drug uptake in Wistar rat muscle at 1.0 to 1.5 mCi after 90 mins by NaI well counting analysis in presence of 2-(5,7-diethyl-2-(4-(2-fluoroethoxy)phenyl)pyrazolo[1,5-a]-pyrimidin-3-yl)-N,N-diethylacetamide; type: ADME, tissue-based; conditions: in vivo, 1.5 h; outline: as §2
# [14] = system: Colon; experiment: Biodistribution in Wistar rat colon at 1.0 to 1.5 mCi after 60 mins by NaI well counting analysis; type: ADME, organism-based; conditions: in vivo, 1 h; outline: as §1
# [15] = system: Brain; experiment: Drug uptake in iv dosed C6 cells bearing Wistar rat brain after 90 mins by PET imaging analysis; type: ADME, organism-based; conditions: in vivo, 1.5 h; outline: as §3
# [16] = system: Kidney; experiment: Biodistribution in Wistar rat kidney at 1.0 to 1.5 mCi after 60 mins by NaI well counting analysis; type: ADME, organism-based; conditions: in vivo, 1 h; outline: as §1
# [17] = species on record: Rattus norvegicus; experiment: Biodistribution in Wistar rat small bowel at 1.0 to 1.5 mCi after 60 mins by NaI well counting analysis; type: ADME, organism-based, Small intestine; conditions: in vivo, 1 h; outline: as §1
# [18] = species on record: Rattus norvegicus; experiment: Biodistribution in Wistar rat skull at 1.0 to 1.5 mCi after 60 mins by NaI well counting analysis; type: ADME, organism-based; conditions: in vivo, 1 h; outline: as §1
# [19] = species on record: Rattus norvegicus; experiment: Stability in C6 cells bearing Wistar rat plasma at 1.5 mCi after 90 mins by radio-HPLC analysis; type: ADME, organism-based; conditions: c6, 1.5 h
# Outline: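 Arterial blood (200 μL) drawn at 2, 12, 30, 60 and 90 min after 1.5 mCi radiotracer. Plasma extracted with acetonitrile/water 7/1 and centrifuged. Supernatant run on reversed-phase radio-HPLC with 0.1 M ammonium acetate pH 10/acetonitrile (30/70).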
# [20] = system: Heart; experiment: Drug uptake in Wistar rat heart at 1.0 to 1.5 mCi after 90 mins by NaI well counting analysis in presence of 2-(5,7-diethyl-2-(4-(2-fluoroethoxy)phenyl)pyrazolo[1,5-a]-pyrimidin-3-yl)-N,N-diethylacetamide; type: ADME, tissue-based; conditions: in vivo, 1.5 h; outline: as §2
# [21] = system: Harderian gland; experiment: Drug uptake in iv dosed C6 cells bearing Wistar rat harderian glands after 90 mins by PET imaging analysis; type: ADME, organism-based; conditions: in vivo, 1.5 h; outline: as §3
# [22] = system: Lung; experiment: Biodistribution in Wistar rat lung at 1.0 to 1.5 mCi after 60 mins by NaI well counting analysis; type: ADME, organism-based; conditions: in vivo, 1 h; outline: as §1
# [23] = species on record: Rattus norvegicus; experiment: Biodistribution in Wistar rat skeletal muscle at 1.0 to 1.5 mCi after 60 mins by NaI well counting analysis; type: ADME, organism-based, Muscle tissue; conditions: in vivo, 1 h; outline: as §1
# [24] = system: Brain; experiment: Biodistribution in Wistar rat brain at 1.0 to 1.5 mCi after 60 mins by NaI well counting analysis; type: ADME, organism-based; conditions: in vivo, 1 h; outline: as §1
# [25] = system: Testes; experiment: Biodistribution in Wistar rat testes at 1.0 to 1.5 mCi after 60 mins by NaI well counting analysis; type: ADME, organism-based, Testis; conditions: in vivo, 1 h; outline: as §1
# [26] = system: Spleen; experiment: Drug uptake in Wistar rat spleen at 1.0 to 1.5 mCi after 90 mins by NaI well counting analysis in presence of 2-(5,7-diethyl-2-(4-(2-fluoroethoxy)phenyl)pyrazolo[1,5-a]-pyrimidin-3-yl)-N,N-diethylacetamide; type: ADME, tissue-based; conditions: in vivo, 1.5 h; outline: as §2
# [27] = Drug excretion in Wistar rat urine at 1.0 to 1.5 mCi after 90 mins by NaI well counting analysis in presence of 2-(5,7-diethyl-2-(4-(2-fluoroethoxy)phenyl)pyrazolo[1,5-a]-pyrimidin-3-yl)-N,N-diethylacetamide; type: ADME, tissue-based; conditions: in vivo, 1.5 h; outline: as §2
# [28] = Lipophilicity, log P of the compound at pH 7.5 by reversed phase HPLC analysis; type: physicochemical; conditions: buffer
# Outline: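 Retention times were set relative to catechol and calibrated against standards of known log P using a polynomial log P vs log RRT curve. Injections were done in triplicate and averaged.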
# [29] = target: Translocator protein (Rattus norvegicus, UniProt P16257); experiment: Displacement of [3H]-PK 11195 from TSPO in rat C6 cell lysates after 2 hrs by scintillation counting analysis; type: cell-free
# Outline: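 Rat C6 glioma cells washed in PBS and freeze-thawed three times in HEPES/mannitol/sucrose lysis buffer with protease inhibitors and MgCl2, pH 7.4 (lysate 0.5 mg/mL). Reaction stopped by filtration onto PEI-presoaked filters, then scintillation counting.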
# [30] = Displacement of [3H]-flunitrazepam from CBR in Wistar rat cerebral cortex membranes after 2 hrs by scintillation counting analysis; type: cell membranes, Membrane
# Outline: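 Male Wistar rat cerebral cortex homogenized in ice-cold PBS pH 7.4 (5.0 mg/mL protein). Incubated with 0.6 nM [3H]flunitrazepam (final) and ligand at 10⁻⁵ to 10⁻⁷ M for 2 h at 25 °C. Reaction stopped by filtration onto PEI-presoaked filters, then scintillation counting of bound activity.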
# [31] = Drug metabolism in Wistar rat plasma at 130 to 200 MBq, iv after 12 mins by radio-HPLC analysis; type: ADME, organism-based; conditions: read-out: Drug metabolism
# Chain of Translocator protein (P16257 whole entry, looked up): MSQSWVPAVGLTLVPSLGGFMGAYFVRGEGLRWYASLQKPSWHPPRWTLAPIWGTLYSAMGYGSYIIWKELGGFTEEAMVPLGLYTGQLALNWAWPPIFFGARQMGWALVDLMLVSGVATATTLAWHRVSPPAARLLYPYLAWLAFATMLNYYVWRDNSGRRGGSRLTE
smiles,measurement,setting,value
CCc1cc(CC)n2nc(-c3ccc(OCC[18F])cc3)c(CC(=O)N(CC)CC)c2n1,Drug uptake,[1],Active
same,Drug uptake,[2],Not Active
same,Drug uptake,[3],Not Active
same,Drug uptake,[4],Active
same,Ratio,[5],6
same,Drug uptake,[6],Active
same,Drug uptake,[7],Active
same,Drug uptake,[8],Active
same,Ct,[9],Not Active
same,Drug uptake,[10],Active
same,Drug uptake,[11],Active
same,Drug uptake,[12],Active
same,Drug uptake,[13],Active
same,Drug uptake,[14],Active
same,Drug uptake,[15],Active
same,Drug uptake,[16],Active
same,Drug uptake,[17],Active
same,Drug uptake,[18],Active
same,Stability,[19],Stable
same,Drug uptake,[20],Not Active
same,Drug uptake,[21],Active
same,Drug uptake,[22],Active
same,Drug uptake,[23],Active
same,Drug uptake,[24],Active
same,Drug uptake,[25],Active
same,Drug uptake,[26],Not Active
same,Drug excretion,[27],Active
CCN(CC)C(=O)Cc1c(-c2ccc(OC)cc2)nn2c(C)c(Cl)c(C)nc12,logP,[28],2.99
same,Ki,[29],55.4 nM
CCc1cc(CC)n2nc(-c3ccc(OCCF)cc3)c(CC(=O)N(CC)CC)c2n1,logP,[28],2.5
same,Ki,[30],> 10000 nM
same,Ki,[29],0.27 nM
CCN(CC)C(=O)Cc1c(-c2ccc(OCCF)cc2)nn2c(C(C)C)cc(C(C)C)nc12,logP,[28],2.73
same,Ki,[29],> 500 nM
CCN(CC)C(=O)Cc1c(-c2ccc(OCCF)cc2)nn2c(C)c(C)c(C)nc12,logP,[28],2.47
same,Ki,[29],83 nM
CCc1c(C)nc2c(CC(=O)N(CC)CC)c(-c3ccc(OCCF)cc3)nn2c1C,logP,[28],2.53
same,Ki,[29],277 nM
CCN(CC)C(=O)Cc1c(-c2ccc(OCCF)cc2)nn2c(C)c(CC(C)=O)c(C)nc12,logP,[28],2.07
same,Ki,[29],252 nM
CCN(CC)C(=O)Cc1c(-c2ccc(OCCF)cc2)nn2c(C)c(Cl)c(C)nc12,logP,[28],2.55
same,Ki,[29],67.9 nM
CCc1cc(CC)n2nc(-c3ccc(OC)cc3)c(CC(=O)N(CC)CC)c2n1,logP,[28],2.84
same,Ki,[29],0.18 nM
CCN(CC)C(=O)Cc1c(-c2ccc(OC)cc2)nn2c(C(C)C)cc(C(C)C)nc12,logP,[28],2.98
same,Ki,[29],> 500 nM
CCN(CC)C(=O)Cc1c(-c2ccc(OC)cc2)nn2c(C)c(C)c(C)nc12,logP,[28],2.45
same,Ki,[29],93.7 nM
CCc1c(C)nc2c(CC(=O)N(CC)CC)c(-c3ccc(OC)cc3)nn2c1C,logP,[28],2.78
same,Ki,[29],157 nM
CCN(CC)C(=O)Cc1c(-c2ccc(OC)cc2)nn2c(C)c(CC(C)=O)c(C)nc12,logP,[28],2.57
same,Ki,[29],201 nM
CCN(CC)C(=O)Cc1c(-c2ccc(OC)cc2)nn2c(C)cc(C)nc12,logP,[28],2.4
CCN(CC)C(=O)Cc1c(-c2ccc(OCC[18F])cc2)nn2c(C)cc(C)nc12 [DPA-714 F-18],metabolised at 0.2 h,[31],30%
CCN(CC)C(=O)Cc1c(-c2ccc(OCCF)cc2)nn2c(C)cc(C)nc12 [DPA-714],logP,[28],2.12
